Measured values published in PubChem BioAssay AID463148 (The Scripps Research Institute Molecular Screening Center, 2010).
Active and inactive are the calls of the source.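 Rule for the calls: active = fold change inhibition above 1.5; inactive = the rest.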

tested on: GAL4DBD-VP16 transactivation domain fusion (Human herpesvirus 1 VP16); assay: GAL4-VP16 transactivation inhibitors, late-stage follow-up, counter-screen for RORA inverse agonist project, cell-based, luminescence, HEK293T, powder samples (AID 463148); conditions: HEK293T GAL4-VP16 UAS-luciferase, 18-24 h, at 10 µM, active compounds read high
Summary of the method: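 material = transfected HEK293T GAL4-VP16 UAS-luciferase reporter cells | timing = 20 h compound exposure after transfection | measured by = luminescence of luciferase reporter | benchmarks = DMSO vehicle wells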

SMILES	fold change inhibition
O=C(Nc1ccc(C(O)(C(F)(F)F)C(F)(F)F)cc1)c1ccccc1C(F)(F)F	0.941 (inactive)
O=S(=O)(Nc1ccc(C(O)(C(F)(F)F)C(F)(F)F)cc1)c1cccs1	0.97 (inactive)
O=C(Nc1ccc(C(O)(C(F)(F)F)C(F)(F)F)cc1)c1ccc(Cl)cc1	1.27 (inactive)

Now from value to molecule:

fold change inhibition	SMILES
1.01 (inactive)	O=C(Nc1ccc(C(O)(C(F)(F)F)C(F)(F)F)cc1)c1ccc(F)cc1Cl
1.05 (inactive)	O=C(Nc1ccc(C(O)(C(F)(F)F)C(F)(F)F)cc1)c1c(F)cccc1F
1.68	O=C(Nc1ccc(C(O)(C(F)(F)F)C(F)(F)F)cc1)c1ccc(F)cc1F
